This is an account of results in ChEMBL document CHEMBL1142302, “Discovery of subnanomolar arginine-glycine-aspartate-based alphaVbeta3/alphaVbeta5 integrin binders embedding 4-aminoproline residues” (J Med Chem, 2008).

The target in experiment [1] is T1, Integrin alpha-V/beta-3 (Homo sapiens, UniProt P05106+P06756). The experiment in a line: Displacement of [125I]echistatin from human integrin alpha-V-beta-3 receptor low affinity state by solid phase assay. The class given is protein-complex assay.
Target sequence in this assay (P05106 27-788 limits assumed): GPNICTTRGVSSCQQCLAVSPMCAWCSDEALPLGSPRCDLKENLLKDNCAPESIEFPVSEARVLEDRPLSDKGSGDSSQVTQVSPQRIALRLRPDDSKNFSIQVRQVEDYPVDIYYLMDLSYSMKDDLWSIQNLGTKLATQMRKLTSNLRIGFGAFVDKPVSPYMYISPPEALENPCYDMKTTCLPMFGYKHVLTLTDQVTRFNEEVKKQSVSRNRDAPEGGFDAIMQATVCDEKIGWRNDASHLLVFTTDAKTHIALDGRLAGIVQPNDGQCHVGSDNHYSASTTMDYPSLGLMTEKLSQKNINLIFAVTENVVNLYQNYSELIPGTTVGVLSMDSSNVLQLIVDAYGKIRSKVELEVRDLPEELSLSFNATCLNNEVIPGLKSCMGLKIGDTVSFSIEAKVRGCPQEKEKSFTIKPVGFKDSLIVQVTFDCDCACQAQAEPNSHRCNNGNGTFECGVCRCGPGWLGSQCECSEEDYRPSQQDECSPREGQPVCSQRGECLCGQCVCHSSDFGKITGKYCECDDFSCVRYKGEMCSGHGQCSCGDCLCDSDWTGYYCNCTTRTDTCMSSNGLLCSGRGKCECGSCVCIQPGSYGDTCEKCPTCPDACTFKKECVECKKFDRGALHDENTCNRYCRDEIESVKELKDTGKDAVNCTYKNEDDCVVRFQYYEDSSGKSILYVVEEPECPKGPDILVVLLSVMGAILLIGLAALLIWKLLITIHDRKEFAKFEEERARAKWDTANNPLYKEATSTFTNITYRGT
Target sequence in this assay (P06756 31-889 limits assumed): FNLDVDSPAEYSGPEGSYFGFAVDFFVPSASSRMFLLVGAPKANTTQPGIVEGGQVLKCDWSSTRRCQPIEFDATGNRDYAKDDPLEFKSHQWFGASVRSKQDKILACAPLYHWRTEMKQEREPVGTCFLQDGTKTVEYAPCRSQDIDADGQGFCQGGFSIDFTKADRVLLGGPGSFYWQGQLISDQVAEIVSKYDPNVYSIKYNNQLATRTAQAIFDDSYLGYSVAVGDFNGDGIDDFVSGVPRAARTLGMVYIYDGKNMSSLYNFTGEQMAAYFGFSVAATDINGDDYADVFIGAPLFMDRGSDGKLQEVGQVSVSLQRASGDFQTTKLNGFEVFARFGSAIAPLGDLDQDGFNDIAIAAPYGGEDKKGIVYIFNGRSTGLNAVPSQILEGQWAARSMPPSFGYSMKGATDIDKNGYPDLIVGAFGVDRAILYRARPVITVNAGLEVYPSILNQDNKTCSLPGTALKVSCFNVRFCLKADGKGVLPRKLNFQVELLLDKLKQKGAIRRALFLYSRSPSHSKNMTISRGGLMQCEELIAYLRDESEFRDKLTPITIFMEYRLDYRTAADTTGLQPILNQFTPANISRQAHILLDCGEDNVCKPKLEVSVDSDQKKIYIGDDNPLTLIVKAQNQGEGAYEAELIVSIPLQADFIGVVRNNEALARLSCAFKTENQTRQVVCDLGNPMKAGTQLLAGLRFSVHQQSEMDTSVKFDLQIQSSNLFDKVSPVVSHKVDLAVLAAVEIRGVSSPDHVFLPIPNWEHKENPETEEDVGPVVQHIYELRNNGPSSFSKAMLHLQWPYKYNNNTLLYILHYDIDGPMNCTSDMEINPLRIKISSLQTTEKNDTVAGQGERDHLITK
Target sequence in this assay (P06756 891-1048 limits assumed): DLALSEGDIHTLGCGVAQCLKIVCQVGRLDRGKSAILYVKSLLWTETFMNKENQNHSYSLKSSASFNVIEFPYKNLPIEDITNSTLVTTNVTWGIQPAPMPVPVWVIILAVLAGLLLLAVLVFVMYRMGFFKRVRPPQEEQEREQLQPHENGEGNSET
Experiment [2] has as its target T2, Integrin alpha-V/beta-5 (Homo sapiens, UniProt P06756+P18084). The experiment in a line: Displacement of [125I]echistatin from human integrin alpha-V-beta-5 receptor by solid phase assay. Type of experiment: protein-complex assay. Put shortly: (§1)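 Competitive binding to purified human integrin protein (αVβ3 or αVβ5) measured as inhibition of [¹²⁵I]-echistatin specific binding over a range of inhibitor concentrations. Each point is the mean ± SEM of triplicate determinations, and IC50 is read from the inhibition curves.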
For orientation: Displacement assays read how much labelled ligand stays bound in the presence of the test substance.
Target sequence in this assay (P06756 31-889 limits assumed): as the sequence (P06756 31-889 limits assumed) above
Target sequence in this assay (P06756 891-1048 limits assumed): as the sequence (P06756 891-1048 limits assumed) above
Target sequence in this assay (P18084 24-799 limits assumed): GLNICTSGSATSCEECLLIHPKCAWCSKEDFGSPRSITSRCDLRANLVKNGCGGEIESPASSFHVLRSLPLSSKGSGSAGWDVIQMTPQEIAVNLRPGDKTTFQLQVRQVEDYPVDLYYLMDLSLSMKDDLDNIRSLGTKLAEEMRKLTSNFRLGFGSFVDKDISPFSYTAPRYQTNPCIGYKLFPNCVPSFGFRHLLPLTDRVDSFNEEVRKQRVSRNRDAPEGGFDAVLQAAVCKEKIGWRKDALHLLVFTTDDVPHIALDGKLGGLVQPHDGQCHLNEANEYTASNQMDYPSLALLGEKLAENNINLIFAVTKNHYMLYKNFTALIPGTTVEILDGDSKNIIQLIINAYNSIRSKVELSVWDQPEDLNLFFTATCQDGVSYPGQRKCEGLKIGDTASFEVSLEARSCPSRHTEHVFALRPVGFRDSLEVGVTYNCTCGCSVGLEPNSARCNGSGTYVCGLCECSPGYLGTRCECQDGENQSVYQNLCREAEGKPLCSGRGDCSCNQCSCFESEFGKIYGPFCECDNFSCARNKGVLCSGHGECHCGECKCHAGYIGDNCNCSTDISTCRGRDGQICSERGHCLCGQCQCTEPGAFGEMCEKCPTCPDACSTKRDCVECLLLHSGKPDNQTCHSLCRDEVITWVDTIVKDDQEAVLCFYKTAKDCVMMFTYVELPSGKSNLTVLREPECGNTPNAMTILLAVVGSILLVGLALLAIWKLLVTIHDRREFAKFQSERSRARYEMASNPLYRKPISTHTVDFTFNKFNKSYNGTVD

Experiment [3] concerns the target T2, Integrin alpha-V/beta-5. Put plainly: Displacement of [125I]echistatin from human integrin alpha-V-beta-5 receptor low affinity state by solid phase assay. Type of experiment: protein-complex assay.
Target sequence in this assay (P06756 31-889 limits assumed): as the sequence (P06756 31-889 limits assumed) above
Target sequence in this assay (P06756 891-1048 limits assumed): as the sequence (P06756 891-1048 limits assumed) above
Target sequence in this assay (P18084 24-799 limits assumed): as the sequence (P18084 24-799 limits assumed) above
Experiment [4] has as its target T1, Integrin alpha-V/beta-3. The experiment in a line: Displacement of [125I]echistatin from human integrin alpha-V-beta-3 receptor by solid phase assay. The class given is protein-complex assay. A digest of the protocol: as §1
Target sequence in this assay (P05106 27-788 limits assumed): as the sequence (P05106 27-788 limits assumed) above
Target sequence in this assay (P06756 31-889 limits assumed): as the sequence (P06756 31-889 limits assumed) above
Target sequence in this assay (P06756 891-1048 limits assumed): as the sequence (P06756 891-1048 limits assumed) above
The target in experiment [5] is T1, Integrin alpha-V/beta-3. Put plainly: Displacement of [125I]echistatin from human integrin alpha-V-beta-3 receptor low affinity state by solid phase assay relative to control. Type of experiment: protein-complex assay. Further details: concentration or dose not given beside the values. Conditions: concentration not given here. Put shortly: (§2)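 Competition for [125I]-echistatin specific binding to purified human αvβ3 or αvβ5 integrin protein. Inhibition was plotted against test compound concentration. Each point is the mean ± SEM of triplicate determinations.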

Experiment [6] concerns the target T1, Integrin alpha-V/beta-3. The experiment in a line: Displacement of [125I]echistatin from human integrin alpha-V-beta-3 receptor high affinity state by solid phase assay relative to control. The class given is protein-complex assay. Further details: concentration or dose not given beside the values. Conditions: concentration not given here. Put shortly: as §2

Experiment [7] addresses T3, Integrin alpha-5/beta-1 (Homo sapiens, UniProt P05556+P08648). The experiment in a line: Inhibition of human integrin alpha-5-beta-1 receptor mediated WM115 cell adhesion to vitronectin. The class given is cell-based, WM-115.
Experiment [8] has as its target T1, Integrin alpha-V/beta-3. Put plainly: Inhibition of human integrin alpha-V-beta-3 receptor mediated K562 cell adhesion to vitronectin. The class given is cell-based.
Target sequence in this assay (P05106 27-788 limits assumed): as the sequence (P05106 27-788 limits assumed) above
Target sequence in this assay (P06756 31-889 limits assumed): as the sequence (P06756 31-889 limits assumed) above
Target sequence in this assay (P06756 891-1048 limits assumed): as the sequence (P06756 891-1048 limits assumed) above
Experiment [9] addresses T3, Integrin alpha-5/beta-1. The experiment in a line: Inhibition of human integrin alpha5beta1 receptor mediated K562 cell adhesion to vitronectin. The class given is cell-based.
The target of experiment [10] is T1, Integrin alpha-V/beta-3. The experiment in a line: Inhibition of human integrin alpha-v-beta-3 receptor mediated WM115 cell adhesion to vitronectin. The class given is cell-based, WM-115.
Target sequence in this assay (P05106 27-788 limits assumed): as the sequence (P05106 27-788 limits assumed) above
Target sequence in this assay (P06756 31-889 limits assumed): as the sequence (P06756 31-889 limits assumed) above
Target sequence in this assay (P06756 891-1048 limits assumed): as the sequence (P06756 891-1048 limits assumed) above
Experiment [11] addresses T2, Integrin alpha-V/beta-5. The experiment in a line: Displacement of [125I]echistatin from human integrin alpha-V-beta-5 receptor low affinity state by solid phase assay relative to control. The class given is protein-complex assay. Conditions: concentration not given here.
Experiment [12] addresses T2, Integrin alpha-V/beta-5. Put plainly: Displacement of [125I]echistatin from human integrin alpha-V-beta-5 receptor high affinity state by solid phase assay relative to control. The class given is protein-complex assay. Conditions: concentration not given here.

*1 amine or outer side, *2 acyl side, *3 side chain or, on linkers, in order; H or OH if unused. Where a SMILES comes first, the peptide text is derived from it. Bridges are numbered along the chain shown (N, C = ends). [ ]: non-standard residue; d: D form. Pro(trans-4-NH2) = O=C([C@@H]1C[C@@H](N[*:3])CN1[*:1])[*:2]

A word on the IC50: it is the point on the concentration scale where inhibition reaches its midpoint. Turning to `CCCCCCCN1C[C@@H]2C[C@H]1C(=O)N[C@@H](CCCN=C(N)N)C(=O)NCC(=O)N[C@@H](CC(=O)O)C(=O)N2`, the half-inhibitory concentration (IC50) in [1] turned out to be 0.178 µM; in experiment [2], 0.0361 µM; in experiment [3] it was 0.0623 µM; in experiment [4], 0.00284 µM.
For `NC(N)=NCCC[C@@H]1NC(=O)CNC(=O)[C@@H](CC(=O)O)N[C@H]2CCC[C@H]3CC[C@H](C1=O)N3C2=O`, the IC50 is 0.0009 µM in experiment [2] and 0.00564 µM in [4].
On to `NC(N)=NCCC[C@@H]1NC(=O)[C@@H]2C[C@H](CN2C(=O)c2ccccc2)NC(=O)[C@H](CC(=O)O)NC(=O)CNC1=O`, for which the IC50 is 0.327 µM in experiment [1] and 0.174 µM in [4].
By inhibition is commonly meant the change of the read-out against control, counted positive when it falls. For the compound `CCC(=O)N1C[C@@H]2C[C@H]1C(=O)N[C@@H](CCCNC(=N)N)C(=O)NCC(=O)N[C@@H](CC(=O)O)C(=O)N2`, the inhibition is 57.9% in [5] and 42.1% in experiment [6].
For `N=C(N)NCCC[C@@H]1NC(=O)[C@@H]2CC[C@H](C2)NC(=O)[C@H](CC(=O)O)NC(=O)CNC1=O`, the IC50 in [2] was found to be 0.00112 µM; in [4], 0.00026 µM.
For `CCC(=O)N1C[C@@H]2C[C@H]1C(=O)N[C@@H](CCCN=C(N)N)C(=O)NCC(=O)N[C@@H](CC(=O)O)C(=O)N2`, the IC50 worked out at 0.251 µM in [1] and 0.0056 µM in experiment [4].
Regarding `N=C(N)NCCC[C@@H]1NC(=O)[C@@H]2C[C@@H](CN2C(=O)c2ccccc2)NC(=O)[C@H](CC(=O)O)NC(=O)CNC1=O`, the inhibition worked out at 42.2% in experiment [5] and 57.8% in experiment [6].
The corresponding values for `N=C(N)NCCC[C@@H]1NC(=O)[C@@H]2C[C@H](CN2)NC(=O)[C@H](CC(=O)O)NC(=O)CNC1=O` (H-[Pro(trans-4-NH2)]RGD; lactam 1-C) are 15.5% and 84.5%.
Take `COC(=O)[C@H]1[C@@H]2NC(=O)[C@H](CC(=O)O)NC(=O)CNC(=O)[C@H](CCCNC(=N)N)NC(=O)[C@H](C(C)C)NC(=O)[C@@H]21`: the IC50 is 1.5 µM in [7], 0.02 µM in experiment [8], 1.5 µM in [9] and 0.02 µM in experiment [10].
With `NC(N)=NCCC[C@@H]1NC(=O)[C@@H]2C[C@@H](CN2C(=O)c2ccccc2)NC(=O)[C@H](CC(=O)O)NC(=O)CNC1=O`, the IC50 in experiment [1] came out at 0.6 µM; in [4], 0.00515 µM.
Consider `CCCCCCCN1C[C@@H]2C[C@H]1C(=O)N[C@@H](CCCNC(=N)N)C(=O)NCC(=O)N[C@@H](CC(=O)O)C(=O)N2`, for which the inhibition came to 46.3% in experiment [5], 71% in experiment [11], 53.7% in [6] and 29% in experiment [12].
`N=C(N)NCCC[C@@H]1NC(=O)[C@@H]2C[C@H](CN2C(=O)c2ccccc2)NC(=O)[C@H](CC(=O)O)NC(=O)CNC1=O`: the inhibition in [5] is 68.4%; in experiment [6] it was 31.6%.
